Data on four compounds can be found in ChEMBL document CHEMBL4177557, “Anti-inflammatory Flavan-3-ol-dihydroretrochalcones from Daemonorops draco” (J Nat Prod, 2017).

The IC50 is the concentration that gives 50% inhibition.

Experiment [1] deals with Neutrophil. The experiment can be described thus: Inhibition of fMLP/CB-induced elastase release in human neutrophils. It is filed as functional, cell-based. Summed up:
(§1)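 Isolated human neutrophils stimulated with fMLP plus cytochalasin B. Superoxide measured as SOD-inhibitable ferricytochrome c reduction. Azurophilic degranulation measured as elastase release. IC50, the concentration giving 50% inhibition, calculated by computer; mean ± SEM, n = 3–5; Student's t test.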

The subject of experiment [2] is Neutrophil. The experiment can be described thus: Inhibition of fMLP/CB-induced superoxide anion production in human neutrophils assessed as SOD-based ferricytochrome c reduction assay. It is filed as functional, cell-based. The essentials:
as §1

As to `COC1=CC(=O)C(C)=C2O[C@]3(c4ccccc4)Oc4cc(O)c(C)c(OC)c4[C@@H]([C@H]3O)[C@]12CCC(=O)c1ccccc1`, the figures for the IC50 in the experiment on Neutrophil [1] and in the experiment with Neutrophil [2] were 4.5 µM and 3.1 µM, respectively.

As to `COC1=C(CCC(=O)c2ccccc2)C(=O)[C@@H]2C(=O)[C@H]1[C@H]1c3c(cc(O)c(C)c3OC)O[C@]2(c2ccccc2)[C@@H]1O`, the IC50 with Neutrophil [1] and with Neutrophil [2] was more than 10 µM throughout.

`COC1=CC(=O)[C@]2(C)C(=O)[C@@]1(CCC(=O)c1ccccc1)[C@H]1c3c(cc(O)c(C)c3OC)O[C@]2(c2ccccc2)[C@@H]1O`: the IC50 with Neutrophil [1] and in the experiment on Neutrophil [2] was more than 10 µM each time.

For `O=c1cc(N2CCOCC2)oc2c(-c3ccccc3)cccc12` [LY-294002], the IC50 in the experiment on Neutrophil [1] was found to be 1.5 µM; in the experiment with Neutrophil [2], 0.4 µM.
